TRPC4 agonist: activators of mouse TRPC4 channel; Q9QUQ5; HEK293 TRPC4beta/mu-opioid, Fluo4 calcium fluorescence; active compounds read high; B-score at 10 µM; 310,000 compounds, 0.49% hits; AID 2237;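 active = B-score above 5 SD of library B-scores, and initial fluorescence ratio not above library mean plus 5 SD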;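 note: positive B-score marks a calcium rise read as TRPC4 activation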
Target sequence (Q9QUQ5 whole entry, looked up): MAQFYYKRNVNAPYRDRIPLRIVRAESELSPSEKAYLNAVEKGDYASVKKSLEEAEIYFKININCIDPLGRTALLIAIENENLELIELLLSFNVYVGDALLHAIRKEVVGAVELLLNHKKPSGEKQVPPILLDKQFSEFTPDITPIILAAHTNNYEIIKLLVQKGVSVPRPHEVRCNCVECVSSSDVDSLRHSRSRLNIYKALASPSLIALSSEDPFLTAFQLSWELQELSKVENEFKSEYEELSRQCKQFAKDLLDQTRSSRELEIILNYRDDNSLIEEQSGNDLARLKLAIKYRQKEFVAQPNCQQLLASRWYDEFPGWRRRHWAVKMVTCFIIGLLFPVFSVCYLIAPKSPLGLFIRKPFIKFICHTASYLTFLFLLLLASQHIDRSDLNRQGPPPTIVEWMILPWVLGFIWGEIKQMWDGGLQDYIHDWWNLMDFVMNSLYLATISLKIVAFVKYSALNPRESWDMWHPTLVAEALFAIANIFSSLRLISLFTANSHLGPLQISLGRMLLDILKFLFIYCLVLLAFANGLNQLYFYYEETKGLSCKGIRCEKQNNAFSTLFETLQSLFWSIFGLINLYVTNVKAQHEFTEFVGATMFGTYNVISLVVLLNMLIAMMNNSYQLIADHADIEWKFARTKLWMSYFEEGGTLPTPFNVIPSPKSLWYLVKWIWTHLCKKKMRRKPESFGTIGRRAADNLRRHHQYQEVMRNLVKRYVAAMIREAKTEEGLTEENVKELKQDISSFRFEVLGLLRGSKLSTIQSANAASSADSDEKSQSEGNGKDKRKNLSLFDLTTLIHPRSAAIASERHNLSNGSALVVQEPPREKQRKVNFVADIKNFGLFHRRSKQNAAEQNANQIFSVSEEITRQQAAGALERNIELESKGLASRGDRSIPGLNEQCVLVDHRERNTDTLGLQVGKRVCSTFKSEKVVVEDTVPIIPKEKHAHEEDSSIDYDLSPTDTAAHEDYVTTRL
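System: HEK293 cells stably co-expressing mouse TRPC4beta and mu-opioid receptor; Schedule: Fluo4 dye loading 45 min at room temperature, 110 s recording; Detection: Fluo4 fluorescence, kinetic; Evaluation: B-scored integrated calcium fluorescence ratio; Controls: buffer (low) and maximal DAMGO (high).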
TRPC6 inh: inhibitors of mouse TRPC6 channel; B-score at 10 µM; AID 2553; 310,000 compounds, 1.1% hits; HEK293-TRPC6, membrane potential dye, ACh-evoked depolarization; active compounds read low;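 active = B-score under library mean minus 3 SD, initial fluorescence not abnormally high, positive integrated signal ratio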;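 note: B-score derived from integrated fluorescence ratio over the kinetic read; more negative B-score means stronger inhibition of depolarization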
TRPC4 PAM: allosteric potentiators of mouse TRPC4 channel; Q9QUQ5; HEK293 TRPC4beta/mu-opioid, DAMGO EC20, Fluo-4 Ca2+ flux; active compounds read high; B-score at 10 µM; 310,000 compounds, 0.42% hits; AID 2227;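 active = B-score of calcium response area above 5 SD of library B-scores, with initial fluorescence ratio within 5 SD of library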;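 note: B-score of integrated fluorescence ratio over time as area under calcium response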
TRPC4 block: TRPC4 (mouse) channel inhibition. Q9QUQ5. B-score at 10 µM. HEK293 TRPC4beta/mu-opioid, DAMGO-evoked Fluo4 calcium flux; active compounds read low. 300,000 compounds, 0.39% hits;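 active = B-score over 3 SD under the library average, no early fluorescence shift, positive overall ratio signal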
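Assay system – HEK293 line stably carrying TRPC4beta and mu-opioid receptor · Doses – single dose · Detection – Fluo4 calcium-dye fluorescence, kinetic read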
TRPC6 act: mouse TRPC6 channel activation. Q61143. HEK293-TRPC6 membrane potential dye fluorescence; active compounds read high. B-score at 10 µM. 310,000 compounds, 0.13% hits. AID 2550;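 active = B-score of the integrated fluorescence ratio above library mean plus 3 SD, and starting fluorescence ratio within library mean plus 5 SD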;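 note: higher score means more depolarization so channel activation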
TRPC4 spec 2: mouse TRPC4 off-target activity of TRPC6 inhibitors, second screen. HEK293 TRPC4/MOR, membrane potential dye fluorescence; channel activated by saturating DAMGO dose. shares compounds with TRPC6 inh. 920 compounds, 42% hits. inhibition, % at 10 µM;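 active = compounds whose fluorescence signal differed from control wells by over 3 SD, either direction, in both duplicate plates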
TRPC4 spec: selectivity of TRPC6 inhibitors: effect on mouse TRPC4. shares compounds with TRPC6 inh. HEK293 TRPC4/mu-opioid, membrane potential fluorescence. activity change, negative = inhibition, % at 10 µM. 920 compounds, 61% hits;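 active = rise or fall in signal beyond 3 SD of buffer-only wells in both replicate plates, either sign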;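 note: integrated kinetic ratio of fluorescence range over baseline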
HEK293 MPD ctr 2-1: second check of TRPC6 inhibitor effects in parental HEK293 cells; parental HEK293 membrane potential dye fluorescence; maximal acetylcholine challenge after compound addition; 920 compounds, 31% hits; shares compounds with TRPC6 inh; signal change vs control, % at 10 µM;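 active = membrane potential signal moving either way by over 3 SD of the maximum-effect control, in both duplicate plates, meaning non-specific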
HEK293 MPD ctr-1: parental HEK293 nonspecific activity of TRPC6 inhibitors | membrane potential signal change, % at 10 µM | 920 compounds, 60% hits | shares compounds with TRPC6 inh | parental HEK293 membrane potential dye fluorescence;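 active = membrane potential signal shifting up or down by more than 3 SD of buffer-only wells, on both duplicate plates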
HEK293 MPD ctr-2: counter-screen for TRPC6 modulators: effect in parental HEK293 cells | shares compounds with TRPC6 inh | membrane potential dye fluorescence | membrane potential signal change, % at 10 µM | 2,400 compounds, 51% hits | AID 488924;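 active = membrane potential signal moves up or down beyond 5 SD from buffer-only wells, on both duplicate plates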
HEK293 MPD ctr 2-2: parental HEK293 nonspecific activity of TRPC6 modulators, second screen. shares compounds with TRPC6 inh. membrane potential dye fluorescence; after compound, maximal acetylcholine stimulation. inhibition, % at 10 µM. 2,400 compounds, 14% hits;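 active = membrane potential signal drops by more than 5 SD from the mean control signal, in both duplicate plates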;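 note: plate controls were acetylcholine ECmax control wells for no effect and buffer only wells for full effect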
TRPC4 ctr mod: tests whether TRPC6 modulators also affect mouse TRPC4 | shares compounds with TRPC6 inh | HEK293 TRPC4/mu-opioid, membrane potential fluorescence | percent change from control (negative = decrease, positive = increase), % at 10 µM | 2,400 compounds, 69% hits;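 active = membrane potential signal moved up or down beyond 5 SD of buffer control wells, in both duplicate plates, actives on both sides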;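 note: plate controls were assay buffer wells for no effect and DAMGO maximal-effect wells for full effect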
TRPC4 ctr inh 2: second check of whether TRPC6 modulators also affect mouse TRPC4. AID 488928. 2,400 compounds, 55% hits. HEK293 TRPC4/mu-opioid, membrane potential dye fluorescence; stimulated with maximal-effect DAMGO. shares compounds with TRPC6 inh. inhibition, % at 10 µM;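 active = drop in membrane potential signal beyond 5 SD of the control wells in both duplicate plates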;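 note: TRPC4 counter screen for TRPC6 hits run under conditions tuned for TRPC6 not TRPC4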
TRPC6 block conf: mouse TRPC6 inhibitor confirmation | shares compounds with TRPC6 inh | HEK293-TRPC6, membrane potential dye, ACh-evoked depolarization | inhibition, % at 10 µM | 3,300 compounds, 43% hits | AID 488960;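 active = fluorescence ratio falls more than 5 SD below the full-stimulation control mean, in both duplicate runs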;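 note: integrated fluorescence ratio of peak minus minimum over baseline after agonist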
TRPC6 act confirm: confirmation of mouse TRPC6 activators. 2,800 compounds, 11% hits. activation, % at 10 µM. shares compounds with TRPC6 inh. HEK293-TRPC6 membrane potential dye fluorescence, FDSS;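 active = ratio signal rise beyond 5 SD above unstimulated control wells' mean, seen in both duplicate runs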;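 note: plate controls were buffer EC0 wells for no effect and acetylcholine ECmax response for full effect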
* marks the source's active call; other numbers are inactive results; i = inactive; / = no result given. Compounds with a hit are over-represented: about 2.3% of the library has one in this group of screens.

SMILES | TRPC4 agonist | TRPC6 inh | TRPC4 PAM | TRPC4 block | TRPC6 act | HEK293 MPD ctr-2 | HEK293 MPD ctr 2-2 | TRPC4 ctr mod | TRPC4 ctr inh 2 | TRPC6 block conf | TRPC6 act confirm | others
C[N+]1(CCCOC(=O)C2(c3ccccc3)CCCC2)CCOCC1 | i | -5.39* | i | i | i | i | i | i | i | i | i
COC(=O)CCC(=O)OC1(C)C(=O)C=C2C=C(C3CC3)N(CCc3c[nH]c4ccccc34)C=C2C1=O (stereo not drawn) | i | -7.18* | i | i | i | / | / | / | / | i | i | TRPC4 spec 2=i;TRPC4 spec=i;HEK293 MPD ctr 2-1=i;HEK293 MPD ctr-1=i
COc1cccc(CCNC(=O)C2CCC(=O)N(C3CC3)C2)c1OC (stereo not drawn) | i | i | i | i | i | / | / | / | / | / | /
COc1ccc(CNC(=O)C2=CC(c3ccc(OC)c(OC)c3)=NS(=O)(=O)N2C)cc1 | i | i | i | i | i | / | / | / | / | / | /
CCCCn1c(NCc2ccc3c(c2)OCO3)nc2ccccc21 | i | -5.25* | i | i | i | i | i | i | 88.5%* | 40.0%* | i
CCCCN(C)C(=O)CCC(=O)Nc1ccc2nc(N3CCOCC3)cc(C)c2c1 | i | -7.64* | i | i | i | / | / | / | / | i | i | TRPC4 spec 2=i;TRPC4 spec=-20.1%*;HEK293 MPD ctr 2-1=i;HEK293 MPD ctr-1=-326.0%*
Nc1nonc1-n1nnc(C(=O)N/N=C/c2cccc(O)c2)c1CN1CCCC1 | i | i | i | i | i | / | / | / | / | / | /
CC1=NN(C(N)=S)C(=O)C1N=Nc1ccc([N+](=O)[O-])cc1 (stereo not drawn) | i | i | i | i | i | / | / | / | / | / | /
Cc1sc2cc(-c3cccc([N+](=O)[O-])c3)c(-c3cccc([N+](=O)[O-])c3)c[n+]2c1C | i | -6.71* | i | i | i | -332.0%* | 96.5%* | -54.0%* | 66.5%* | 73.5%* | i
CCOc1c2ccoc2nc2c(OC)c(OC)ccc12 | i | -5.37* | i | i | i | i | i | i | i | i | /
O=[N+]([O-])c1nn(-c2ccc3c(c2)OCCO3)n(O)c1=NC1CCN(Cc2ccccc2)CC1 | i | -8.58* | i | i | i | / | / | / | / | i | i | TRPC4 spec 2=i;TRPC4 spec=i;HEK293 MPD ctr 2-1=i;HEK293 MPD ctr-1=i
COC(=O)c1ccc2c(c1)C(C)(C)C(/C=C/c1ccccc1O)=[N+]2C | i | -10.3* | i | i | i | 410.0%* | 199.0%* | -207.5%* | 99.0%* | 106.5%* | i
CCOc1ccc(C(=O)N2CCN(Cc3ccccc3)CC2)cc1 | i | i | i | i | i | / | / | / | / | / | /
Cc1nnc(NC(=O)CSc2ccc3nnc(-c4cccnc4)n3n2)s1 | i | i | i | i | i | / | / | / | / | / | /

Screening results (PubChem)
